How the values were obtained:
[1] = test system: Aβ1-42, Aβ1-40, Aβ1-38 and Aβ1-37 in H4-APPsw cell cultures; assay type: cell-based; settings: overnight
In short: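 H4-APPsw cultures incubated overnight with test compound at 0.46 to 333 nM, with 0.1% DMSO vehicle and a γ-secretase inhibitor reference at 1 μM. Aβ1-42, Aβ1-40, Aβ1-38 and Aβ1-37 were measured by Meso Scale 4-plex immunoassay. Concentrations came from on-plate synthetic-peptide calibration curves (quadratic fit), in pM corrected for dilution. Two replicate wells, standard error shown.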

[2] = test system: Aβx-42 in H4-APPsw cell cultures; experiment: Automated multiplex HTRF assay, Aβx-42 in H4-APPsw cell cultures; assay type: cell-based
In short: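 H4-APPsw cultures treated overnight, 1 pM to 50 μM. Aβx-42 and Aβ1-x were read together in an automated HTRF multiplex; the Aβx-42 detection pairing includes monoclonal 4G8. Concentrations came from synthetic-peptide calibration curves (quadratic fit). Seven independent assays; IC50 for Aβx-42 and maximum percent inhibition for Aβ1-x, given with standard deviations.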

[3] = test system: amyloid-β precursor protein C-terminal fragment; experiment: APP C-terminal fragment accumulation in rat brain; assay type: in vivo, rats; settings: 30 mg/kg oral, 8 or 12 hours
[4] = test system: CSF Aβ peptides; experiment: CSF Aβ peptides in healthy human subjects after a single 900-mg oral dose; assay type: in vivo
In short: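 Placebo-controlled, double-blind single-dose panel of 15 healthy young men and women of non-child-bearing potential. Single 900-mg oral dose or placebo, given fasted. CSF collected via indwelling lumbar catheter at −1, 0, 2, 4, 6, 8, 12, 15, 18 and 24 h. Aβ1-42/40/38 measured by Meso Scale 3-plex; Aβ1-37 by 26D6/Aβ1-37-selective polyclonal ELISA; Aβ1-x by 4G8/26D6-HRP ELISA.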

[5] = Plasma exposure in rats after single intravenous doses; assay type: in vivo, Sprague-Dawley rats; settings: rat, intravenous 1, 5, 10 mg/kg
In short: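 Same IV rat study: fasted females, 1, 5 or 10 mg/kg in PEG400/ethanol/Solutol, n = 4 per time point from 10 min to 24 h. Blood taken by cardiac puncture into EDTA for plasma. Plasma deproteinized and extracted with acetonitrile, then analysed by UPLC-MS/MS (C18 column at 60°C); quantitation range 10–5000 nM.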

[6] = test system: Notch1; experiment: Cell-based transcriptional reporter assay, Notch1; settings: read-out: Notch1 IC50
[7] = test system: Aβ1-x in H4-APPsw cell cultures; experiment: Automated multiplex HTRF assay, Aβ1-x in H4-APPsw cell cultures; assay type: cell-based; settings: read-out: Aβ1-x maximum inhibition, H4-APPsw cell cultures, overnight, at 50 μM; ± standard deviation
[8] = Distribution into rat brain after oral administration; assay type: in vivo, rats; settings: 10 mg/kg oral
In short: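 Rats dosed orally at 10 mg/kg in PEG400/Solutol/TPGS (90:5:5 w/w/w). n = 3 per time point, sampled at 1, 4, 8 and 24 h. Jugular blood collected into EDTA and centrifuged at 4°C (1500–2000 × g). Brain blotted, weighed and homogenized in 4 volumes of PBS; cerebellum analysed. Samples stored at −20°C, then LC-MS/MS. Brain-to-plasma ratios per time point and brain/plasma AUC ratio.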

[9] = 14-day daily oral dose safety assessment in rats; assay type: in vivo; settings: for AUC at 14 days: rat, in vivo, po, 100 mg/kg
In short: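 Safety study in male and female rats given daily oral doses of 10, 30 or 100 mg/kg for 14 days; plasma AUC determined on day 14.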

[10] = test system: Notch3; experiment: Cell-based transcriptional reporter assay, Notch3; settings: read-out: Notch3 IC50
[11] = test system: CSF Aβ peptides; experiment: CSF Aβ peptides in dogs after single oral doses; assay type: in vivo, beagle dogs; settings: dog
In short: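 Male beagles, about 1 year old, 8–11 kg, with indwelling lumbar catheters; CSF sampled while conscious and lightly restrained. Fasted 16 h before dosing, fed 4 h after. Four dogs in a randomized crossover with 1-week washout: oral 2, 5 or 30 mg/kg or vehicle. CSF taken predose and up to 72 h, spun at 1330 × g for 10 min at 4°C. Aβ1-42/40/38/37 measured by Meso Scale 4-plex; the four were also summed.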

[12] = test system: brain Aβ peptides; experiment: Brain Aβ peptides in rats after single intravenous doses; assay type: in vivo, Sprague-Dawley rats; settings: rat
In short: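 Female Sprague-Dawley rats, 10–12 weeks old, fasted from 16 h before to 4 h after dosing. Given IV 1, 5 or 10 mg/kg or vehicle (PEG400/ethanol/Solutol HS 15, 93:5:2 w/w/w; 1.5 ml/kg) in randomized order. n = 4 per time point, killed by CO2 at 10 min, 30 min, and 1, 3, 7, 12 and 24 h. Brain without cerebellum frozen in liquid nitrogen. Aβ1-42/40/38/37 measured by singleplex ELISAs; Aβ1-x by 4G8/252Q6-HRP ELISA; compared with vehicle.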

[13] = test system: Aβ peptides in H4-APPsw cell cultures; assay type: cell-based; settings: overnight, 100 nM
In short: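 H4-APPsw cultures incubated overnight with 0.1% DMSO or test compound at 100 nM. Aβ peptides were immunoprecipitated and analysed by MALDI mass spectrometry. Peaks were assigned by expected mass, referenced to an equimolar mix of synthetic peptides including [14N]Aβ1-40.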

[14] = test system: Aβ1-42; experiment: PK/PD across species: Aβ1-42 trough versus plasma exposure; assay type: in vivo; settings: nonlinear fit of the entire data set: rat, dog, monkey, human
In short: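 CSF Aβ1-42 trough (lowest level after dosing) plotted against plasma AUC and Cmax. Values were per individual human subject and per dose in individual dogs and monkeys. Rats used group means, with troughs for both brain and CSF, drawn from the IV study plus two further time courses. A nonlinear fit of the pooled data gave the exposure at 50% inhibition.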

[15] = test system: Aβ1-42 in H4-APPsw cell cultures; experiment: Aβ1-42 immunoassay; assay type: cell-based; settings: read-out: Aβ1-42 IC50
In short: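 Overnight exposure of H4-APPsw cultures, 10 pM to 10 μM. Aβ1-42 and Aβ1-40 were measured in parallel from the same cultures by automated HTRF immunoassays. Concentrations came from synthetic-peptide calibration curves (quadratic fit). Three independent assays; IC50 given with standard deviation.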

[16] = test system: CSF Aβ peptides; experiment: CSF Aβ peptides in monkeys after single intravenous doses; assay type: in vivo, cynomolgus monkeys; settings: monkey
[17] = Plasma exposure in monkeys after single intravenous doses; assay type: in vivo, cynomolgus monkeys; settings: monkey, intravenous 5 or 15 mg/kg
In short: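 Crossover in four lumbar-catheterized male cynomolgus monkeys given IV 5 or 15 mg/kg or vehicle. Blood drawn at 1, 2, 3, 4, 5 and 30 min and at 1, 2, 4, 7, 10, 24 and 48 h. Samples kept on ice and centrifuged at 2880 × g for 10 min; plasma kept for compound levels.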

[18] = test system: Aβ1-42 levels in cerebrospinal fluid; settings: clinical trials, even at high doses; ref Galasko et al., 2007; cited from earlier work
[19] = 30 mg/kg oral, 24 hours after dose
[20] = single intravenous dose 1, 5 or 10 mg/kg
[21] = intravenous, 12–24 hours after the 30-mg/kg dose (so in the source)

Compound: C[C@H](c1ccc(F)cc1CCCC(=O)O)N(c1cc(F)ccc1F)S(=O)(=O)c1ccc(Cl)cc1 [BMS-299897, (R)-4-(2-(1-((4-chloro-N-(2,5-difluorophenyl)phenyl)sulfonamido)ethyl)-5-fluorophenyl)butanoic acid, reference compound]
- Effect on production of Aβ1-42, Aβ1-40, Aβ1-38 and Aβ1-37 ([1]; 1 μM): inhibited production of all four Aβ peptides
- Reduction of Aβx-42 versus Aβ1-x in the multiplex assays (relative potency) ([2]; H4-APPsw cell cultures, overnight, 1 pM to 50 μM): approximately equal potency

Compound: CNc1nc(Nc2ccc(-n3cnc(C)n3)c(OC)c2)nc2c1CC[C@H]2c1ccc(F)cc1 [BMS-932481, (S)-7-(4-fluorophenyl)-N2-(3-methoxy-4-(3-methyl-1H-1,2,4-triazol-1-yl)phenyl)-N4-methyl-6,7-dihydro-5H-cyclopenta[d]pyrimidine-2,4-diamine]
- Effect on APP C-terminal fragment accumulation in brain [3]: no effect
- Effect on the overall level of Aβ ([1]; 0.46 to 333 nM): little if any effect
- CSF Aβ1-37 increase [4]: ca. 12 fold
- CSF Aβ1-40 change [4]: decrease
- CSF Aβ1-42, level relative to predose ([4]; after 24 hours): 50 % of predose levels
- CSF Aβ1-38 increase ([4]; gradual increase): about 2 fold
- CSF Aβ1-x transient increase ([4]; the same increase in the placebo group): approximately 40%
- Concentrations in blood plasma, dose proportionality [5]: dose-proportional
- IC50 [6]: ~1000 nM
- inhibition at 50 µM [7]: ≤ 30%
- Brain penetration [8]: moderate brain penetration
- AUC at 14 days ([9]; female): 508 µM·h
- AUC at 14 days ([9]; male): 892 µM·h
- Histologic changes suggestive of Notch inhibition ([9]; rat, 10, 30 or 100 mg/kg daily oral for 14 days, any dose level): no histologic changes suggestive of Notch inhibition
- IC50 [10]: ~1000 nM
- IC50 ([2]; read-out: Aβx-42 IC50): 5.5 nM
- CSF Aβ1-37 maximal increase ([11]; 30 mg/kg oral): 5 fold
- CSF Aβ1-40 maximum reduction [11, 19]: ca. 65%
- CSF Aβ1-42 maximum reduction [11, 19]: ca. 65%
- Effect on the sum of the four CSF Aβ peptides ([11]; oral 2, 5 or 30 mg/kg): little, if any, effect
- Sum of brain Aβ1-42, Aβ1-40, Aβ1-38 and Aβ1-37 concentrations, change ([12]; intravenous 1, 5 or 10 mg/kg): no significant changes
- Brain Aβ1-x change ([12]; intravenous, any dose or time point): no significant changes
- Brain Aβ1-37 maximal increase [12, 20]: ca. 6 fold
- Brain Aβ1-38 maximal increase [12, 20]: ca. 2 fold
- Brain Aβ1-40 maximum reduction relative to vehicle-treated rats [12, 20]: about 75%
- Brain Aβ1-42 maximum reduction relative to vehicle-treated rats [12, 20]: about 75%
- Aβ1-42 and Aβ1-40 detected by IP-MALDI mass spectroscopy [13]: no Aβ1-42 or Aβ1-40 was detected
- Plasma AUC at 50% inhibition (Aβ1-42 trough) [14]: 11 μM⋅h
- IC50 [15]: 6.6 nM

Compound: Cc1ncn(-c2ccc3cc2OC/C=C\CNc2nc(nc4c2CC[C@H]4c2ccc(Cl)cc2F)N3)n1 [BMS-986133, (S,Z)-17-(4-chloro-2-fluorophenyl)-34-(3-methyl-1H-1,2,4-triazol-1-yl)-16,17-dihydro-15H-4-oxa-2,9-diaza-1(2,4)-cyclopenta[d]pyrimidina-3(1,3)-benzenacyclononaphan-6-ene]
- Effect on CSF Aβ1-x or the sum of the four Aβ peptides ([16]; intravenous 5 or 15 mg/kg): little, if any, effect
- CSF Aβ1-40 maximum reduction [16, 21]: ca. 75%
- CSF Aβ1-42 maximum reduction [16, 21]: ca. 75%
- Concentrations in blood plasma, dose proportionality [17]: dose-proportional

Compound: CC(C(=O)O)c1ccc(-c2ccccc2)c(F)c1 (stereo not drawn) [flurbiprofen]
- Effect on Aβ1-42 levels in cerebrospinal fluid [18]: no effect
